From PMC9516706 (JACS Au, 2022)

Tests used:
A431 cells [1] = assay: Localization of peptide amphiphiles in cells; assay type: cell-based, human; conditions: C16-E4Y 0.05 wt % with NBD-C8-E4Y 0.001 wt %, 24 h, ER-tracker and MitoRed, CLSM
A431 cells [2] = assay: Apoptosis and necrosis detection; assay type: cell-based, human; conditions: C16-E4Y 0.08 wt %, 1 h, counting at least 1000 cells in CLSM images
Method in brief: (§1)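 Cells were grown on a dish for 24 h, then given medium containing test compound at 0.08 wt % for 1 h. Cells were stained with annexin V-FITC and propidium iodide using an apoptotic/necrotic/healthy cell detection kit. Staining was imaged by CLSM, with PI fluorescence marking membrane-damaged cells.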

A431 cells [3] = assay: Cytotoxicity assay; assay type: cell-based, human; conditions: for Selective cytotoxicity to A431 cells: five different cell lines compared, cell viability assay
Method in brief: (§2)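 Cells were seeded in 96-well plates and grown for 24 h. Medium was then replaced with medium containing the peptide amphiphile, and cells were incubated a further 20 h. Viability was read with WST-8 reagent. Lines were HeLa, A431, MCF-7 and HepG2 cancer cells, plus MvE and HEK293 normal cells.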

HeLa cells = assay: Apoptosis and necrosis detection; assay type: cell-based, human; conditions: C16-E4Y 0.08 wt %, 1 h, counting at least 1000 cells in CLSM images
Method in brief: as §1

A431 tumor = assay: Antitumor activity in vivo, A431-xenografted nude mice; conditions: same regimen, against PBS control group, n = 6
Method in brief: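 Nude mice with A431 cells injected subcutaneously into the flank. PBS (30 μL) with 1.5 wt % test compound was injected directly into the tumour three times a week for 3 weeks, against a PBS control. Bodyweight was followed during dosing, and tumour volume was taken as longer diameter × shorter diameter² × 0.5. Mice were sacrificed 4 weeks after inoculation; n = 6.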

A431 cells [4] = assay: Fluorescence recovery after photobleaching; assay type: cell-based, human; conditions: 0.08 wt% C16-E4Y for 1 h, without C16-E4Y recovery within 1 s
[5] = Gel formation of C16-E4Y phosphorylated by tyrosine kinase; assay type: physicochemical; conditions: C16-E4Y 1 wt%, ATP 15 mM, c-Src kinase 6 µg/mL, 1× kinase buffer, 37 °C, 7 days
HepG2 cells = assay: Detection of a peptide amphiphile phosphorylated in cells; assay type: cell-based, human; conditions: HepG2 cells cultured with 0.05 wt % C16-E4Y; medium and cell lysate
[6] = TEM observation of self-assembly; assay type: physicochemical; conditions: 1.0 wt % in PBS(+), stained with 2.0 wt % phosphotungstic acid, 200 kV
Method in brief: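 A carbon-supported TEM grid was dipped in a 1.0 wt % peptide amphiphile solution in PBS(+) containing Ca²⁺ and Mg²⁺. The grid was dried, negatively stained with 2.0 wt % phosphotungstic acid, and imaged at 200 kV accelerating voltage.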

A431 cells [7] = assay: Tyrosine kinase inhibitor assay; assay type: cell-based, human
[8] = test system: HeLa, A431, MCF-7, HepG2, MvE and HEK293 cells; assay: Cytotoxicity assay; assay type: cell-based, human; conditions: up to 0.1 wt %; four different cell lines
Method in brief: as §2

Which Intracellular localization (A431 cells [1]) does the source give for “N-palmitoyl-Glu-Glu-Glu-Glu-Tyr [C16-E4Y]” here?
The Intracellular localization was “accumulated on ER selectively”.

What about the “Cells in early apoptosis” value (A431 cells [2]) of the same compound?
The value was 15.4%.

What about the “Cytotoxicity toward A431 cells compared with the other cell lines” value (A431 cells [3]; 0.05 wt %, 20 h incubation, WST-8, five replicates) of the same compound?
The value was “remarkably higher cytotoxicity”.

What about the “Dose dependence of cytotoxicity” value (A431 cells [3]; A431 cells, Figure 3b) of the same compound?
The value was “dose-dependent”.

And the “Cells in early apoptosis” value (HeLa cells)?
The value was 0.4%.

What about the “Bodyweight of treated mice” value (A431 tumor) of the same compound?
The value was “comparable to those of the control group”.

What about the “Fluorescence recovery of ER-tracker after photobleaching” value (A431 cells [4]) of the same compound?
The value was “recovered relatively slowly”.

And the “Gelation after incubation with a tyrosine kinase and ATP” value [5]?
The value was “partially gelated”.

And the “Intracellular phosphorylation (C16-E4pY by MALDI-TOF/MS)” value (HepG2 cells)?
The value was “not detected”.

And the “Self-assembly morphology by TEM” value [6]?
The value was “nanosized strings several hundred nanometers in length”.

Which “Effect of EGFR inhibitor on the cytotoxicity of C16-E4Y” value (A431 cells [7]) does the source give for `C#Cc1cccc(Nc2ncnc3cc(OCCOC)c(OCCOC)cc23)c1` [erlotinib] here?
The value was “alleviated the cytotoxicity”.

With “N-capryloyl-Glu-Glu-Glu-Glu-Tyr [C8-E4Y]” as the compound, how does the “Cytotoxicity toward all cell lines tested” value [8] read?
Its value is “did not show cytotoxicity”.

What about the “Self-assembly morphology by TEM” value [6] of the same compound?
The value was “did not form any self-assembly body”.

For N-palmitoyl-Glu-Glu-Glu-Glu [C16-E4], which “Selective cytotoxicity to A431 cells” value (A431 cells [3]) is on record?
The value was “did not exhibit selective cytotoxicity”.

Which “Selective cytotoxicity to A431 cells” value (A431 cells [3]) does the source give for “N-palmitoyl-Glu-Glu-Glu-Glu-Phe [C16-E4F]” here?
The value was “did not exhibit selective cytotoxicity”.

Which “Cytotoxicity toward all cell lines tested” value [8] does the source give for N-lauroyl-Glu-Glu-Glu-Glu-Tyr [C12-E4Y] here?
Its value is “did not show cytotoxicity”.

What about the “Self-assembly morphology by TEM” value [6] of the same compound?
Its value is “formed only a few isolated short fibers”.

Which “Selective cytotoxicity to A431 cells” value (A431 cells [3]) does the source give for “N-palmitoyl-Glu-Glu-Glu-Glu-Ser [C16-E4S]” here?
Its value is “did not exhibit selective cytotoxicity”.
